pPAFAH FP inh: inhibitors of human plasma PAF acetylhydrolase (pPAFAH) | 1.5% of 330,000 active | recombinant pPAFAH, FP-rhodamine probe fluorescence polarization | Q13093 | inhibition, % at 3.39 µM;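 active means inhibition above the mean inhibition across the screen plus 3 SD, cut at about 25% in these data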;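 further: inhibitors block binding of the rhodamine activity-based probe so polarization drops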
PAFAH1B2 FP inh: inhibitors of human PAFAH1B2. recombinant PAFAH1B2, FP-rhodamine activity probe, fluorescence polarization. inhibition, % at 3.39 µM. 1.2% of 340,000 active. AID 492953;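 active means inhibition above the mean of all tested compounds plus 3 SD, cut at about 24% in these data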
Target sequence (P68402 whole entry, looked up): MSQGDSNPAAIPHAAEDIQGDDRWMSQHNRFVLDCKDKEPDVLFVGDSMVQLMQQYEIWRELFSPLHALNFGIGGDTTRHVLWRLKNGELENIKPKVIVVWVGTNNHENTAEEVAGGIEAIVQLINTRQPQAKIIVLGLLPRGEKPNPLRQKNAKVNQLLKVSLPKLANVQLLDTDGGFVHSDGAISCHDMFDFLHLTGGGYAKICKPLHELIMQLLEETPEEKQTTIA
PAFAH2 inh: PAFAH2 (human) inhibition; Q99487; recombinant PAFAH2, FP-rhodamine activity probe, fluorescence polarization; inhibition, % at 3.39 µM; 0.99% of 340,000 active; AID 492956;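 active means inhibition above the mean over all tested compounds plus 3 SD, cut at about 30% in these data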;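 further: inhibitors block probe labeling of enzyme so polarization drops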
ARFGAP1 inh: inhibits rat ARF GTPase activating protein 1; Arfgap1-stimulated ARF1 GTP hydrolysis, GDP FP detection; inhibition, % at 16.5 µM; 0.26% of 360,000 active; AID 651572; Q62848;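 active means inhibition above a per-plate limit, mean inhibition of low control wells plus 3 SD, cut at about 25% in these data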
Target sequence (Q62848 1-136 limits assumed): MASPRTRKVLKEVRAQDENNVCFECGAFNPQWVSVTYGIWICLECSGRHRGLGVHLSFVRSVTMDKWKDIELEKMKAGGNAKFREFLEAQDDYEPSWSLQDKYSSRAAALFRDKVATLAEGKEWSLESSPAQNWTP
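Material: truncated rat Arfgap1 GAP domain; Incubation: compound-enzyme preincubation 20 min, reaction 120 min, detection 60 min, 25 °C; Read-out: percent inhibition of Arfgap1-stimulated GTP hydrolysis; Technique: FP, GDP Alexa 633 tracer displaced from anti-GDP antibody, 620/688 nm; Controls: No-Arfgap1 wells (100%) versus DMSO full-reaction wells (0%); Replication: single well per compound.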
ASAP1 GAP inh: blocks human ASAP1-stimulated Arf1 GTP hydrolysis; inhibition, % at 16.5 µM; GDP FP detection; Q9ULH1; AID 624377; 0.19% of 360,000 active; in the data active means inhibition above about 25%
PAFAH1B3 inh: inhibitors of human PAFAH1B3; Q15102; recombinant PAFAH1B3, FP-rhodamine probe, fluorescence polarization; inhibition, % at 3.39 µM; 0.28% of 340,000 active; AID 492972;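 active means inhibition above the screen-wide average of all tested compounds plus 3 SD, cut at about 25% in these data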
Target sequence (Q15102 whole entry, looked up): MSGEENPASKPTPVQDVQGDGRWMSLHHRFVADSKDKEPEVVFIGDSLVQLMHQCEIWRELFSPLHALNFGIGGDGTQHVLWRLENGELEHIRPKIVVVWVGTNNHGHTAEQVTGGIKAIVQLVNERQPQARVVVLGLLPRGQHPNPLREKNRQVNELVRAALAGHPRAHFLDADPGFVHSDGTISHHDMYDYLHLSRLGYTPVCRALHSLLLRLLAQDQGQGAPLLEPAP
pPAFAH FP conf: confirmation of human plasma PAF acetylhydrolase (pPAFAH) inhibitors | AID 463230 | inhibition, % at 3.39 µM | 72% of 2,300 active | shares compounds with pPAFAH FP inh | recombinant pPAFAH, FP-Rh probe fluorescence polarization;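 active means mean inhibition of the triplicate above the hit cutoff set for the earlier primary screen, cut at about 25% in these data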
PAFAH2 FP conf: PAFAH2 (human) inhibition, confirmed; shares compounds with PAFAH2 inh; recombinant PAFAH2, FP-rhodamine activity probe, fluorescence polarization; inhibition, % at 3.39 µM; 65% of 2,300 active; AID 493030;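 active means mean inhibition over three repeats above a set limit taken from the earlier primary screen, cut at about 30% in these data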;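 further: inhibitor blocks binding of rhodamine activity probe so polarization falls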
PAFAH1B3 conf FP: PAFAH1B3 (human) inhibition, confirmed | recombinant PAFAH1B3, FP-Rh activity-based probe, fluorescence polarization | inhibition, % at 3.39 µM | 30% of 390 active | shares compounds with PAFAH1B3 inh;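 active means average inhibition over triplicate runs above the hit cutoff set in the earlier primary screen, cut at about 25% in these data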
Of the large screens only hits and unclear results are named; the others gave an inactive call (follow-up assays come after a bar, where shown). Rows were chosen to be rich in hits. Some 2.8% of all compounds tested hit in one or more screens of this group.

Cc1cccc(N2C(=O)NC(=O)/C(=C\c3ccc4c(c3)CCCN4Cc3ccccc3)C2=O)c1	PAFAH2 inh 33.3 | PAFAH2 FP conf 36.9
CCC(C)n1c(O)c(C=NCCc2ccccc2)c(=O)[nH]c1=S (stereo not given)	PAFAH2 inh 47.0 | PAFAH2 FP conf 44.7
CC1=CC(=O)NP(=O)(Oc2ccc3ccccc3c2)N1 (stereo not given)	PAFAH2 inh 44.9 | PAFAH2 FP conf inactive
C[n+]1c(-c2ccccc2)c2cc(N)ccc2c2ccc(N)cc21	pPAFAH FP inh 68.1, PAFAH1B2 FP inh 87.0, PAFAH2 inh 91.8, PAFAH1B3 inh 120.5 | pPAFAH FP conf 51.9
CCOc1ccc(N2C(=O)/C(=C\c3cccs3)C(=O)NC2=S)cc1	none (no result: PAFAH1B2 FP inh, PAFAH2 inh, PAFAH1B3 inh)
CCc1ccc2c(CN3CC=C(c4ccccc4)CC3)cc(=O)oc2c1	PAFAH1B3 inh 27.3 | PAFAH1B3 conf FP inactive
CCOC(=O)[C@]12Cc3cc4ccccc4cc3[C@H]1N(Cc1ccccc1)C(=O)c1ccccc12	none (no result: pPAFAH FP inh, PAFAH1B2 FP inh, PAFAH2 inh, PAFAH1B3 inh)
CC(=O)N1Cc2cnnn2-c2ccccc2C1(C)C#N (stereo not given)	none (no result: pPAFAH FP inh)
CC12CCC(=O)C=C1CCC1C2CCC2(C)C(O)CCC12 (stereo not given)	PAFAH2 inh 34.4 | PAFAH2 FP conf inactive
COC(=O)[C@@H]1N=C(c2ccc(OC)cc2)O[C@]12C(=O)N(C)c1cccc(Cl)c12	none (no result: pPAFAH FP inh, PAFAH1B2 FP inh, PAFAH2 inh, PAFAH1B3 inh)
Cc1cccc(N2C(=O)NC(=O)/C(=C\c3cc(C)n(-c4sc5c(c4C#N)CCCC5)c3C)C2=O)c1C	PAFAH2 inh 32.8 | PAFAH2 FP conf inactive
CC(=O)N1CCN(c2ccc(N=Cc3c(O)n(-c4ccc(Cl)cc4)c(=O)[nH]c3=O)cc2)CC1	pPAFAH FP inh 40.6 | pPAFAH FP conf inactive
CCOC(=O)c1c(N)n(CCN2CCCCC2)c2nc3ccccc3nc12	none
CCCCCCCCN=Cc1c(O)[nH]c(=O)[nH]c1=O	pPAFAH FP inh 62.5 (no result: PAFAH1B2 FP inh, PAFAH2 inh, PAFAH1B3 inh) | pPAFAH FP conf inactive
CCOC(=O)CNC(=O)N1Cc2ccc(Br)cc2-n2nncc2C1	none (no result: pPAFAH FP inh, PAFAH1B2 FP inh, PAFAH2 inh, PAFAH1B3 inh)
CCOc1ccc(-n2c(O)c(C=Nc3ccc(N4CCOCC4)cc3)c(=O)[nH]c2=O)cc1	none
CCNC(=S)N(C)CCc1cc2c(c(OC)c1C=C1C(=O)N(C)C(=O)N(C)C1=O)OCO2	none (no result: PAFAH1B2 FP inh, PAFAH2 inh, PAFAH1B3 inh)
C=C(COC(=O)CCC(=O)O)CC1CC(O)[C@]2(C)OC3CC4OC5C[C@]6(C)O[C@]7(C)CCC8OC9C[C@]%10(C)OC%11C(C)=CC(=O)OC%11CC%10OC9C[C@@H](C)C8OC7CC6O[C@]5(C)C/C=C\C4OC3CC2O1 (stereo not given in full)	none (no result: ARFGAP1 inh, ASAP1 GAP inh)
COc1ccc2c(CN3CC=C(c4ccccc4)CC3)cc(=O)oc2c1	none
C=C(C)CN1CC[C@]23c4c5ccc(O)c4O[C@H]2c2[nH]c4ccccc4c2C[C@@]3(O)C1C5	none (no result: PAFAH1B2 FP inh, PAFAH2 inh, ARFGAP1 inh, ASAP1 GAP inh, PAFAH1B3 inh)
COc1cc(CNCCc2c[nH]c3ccccc23)cc(OC)c1	none
O=c1[nH]c(=S)n(-c2ccc(Br)cc2)c(O)c1C=Nc1ccc(N2CCOCC2)cc1	pPAFAH FP inh 57.0 | pPAFAH FP conf 33.5
O=C1NC(=O)N(C2CCCCC2)C(=O)C1C1c2ccccc2C(=O)N1Cc1ccccc1 (stereo not given)	PAFAH2 inh 45.0 | PAFAH2 FP conf 41.4
CCCCn1c(NS(=O)(=O)c2ccccc2)c(C(=O)OCC)c2nc3ccccc3nc21	PAFAH1B3 inh 51.3 | PAFAH1B3 conf FP inactive
COC(=O)C1=C(c2ccc(OC)c(OC)c2)C[C@@H]2CC[C@H]1N2C(=O)NCCOc1ccccc1Cl	none
CCC(C)n1c(O)c(/C=N/NC(=O)c2ccncc2)c(=O)[nH]c1=S (stereo not given)	PAFAH2 inh 57.9 | PAFAH2 FP conf 61.8
CCC(C)n1c(O)c(C=NCC2CCCO2)c(=O)[nH]c1=S (stereo not given)	PAFAH2 inh 50.9 | PAFAH2 FP conf 38.2
CCC(C)n1c(O)c(C=NCCN2CCOCC2)c(=O)[nH]c1=S (stereo not given)	none
COc1ccc(N2C(=O)NC(=O)/C(=C/c3ccc4c(c3)Cc3ccccc3-4)C2=O)cc1	none (no result: PAFAH1B2 FP inh, PAFAH2 inh, ARFGAP1 inh, ASAP1 GAP inh, PAFAH1B3 inh)
O=P(Oc1ccccc1)(Oc1ccccc1)C(O)c1ccccc1 (stereo not given)	PAFAH2 inh 30.1 | PAFAH2 FP conf inactive
CCn1c(O)c(/C=N/NC(=O)c2ccccc2)c(=O)n(CC)c1=S	none (no result: PAFAH1B2 FP inh, PAFAH2 inh, PAFAH1B3 inh)
C[N+](C)(C)CC(=O)Nc1ccc(Cl)cc1C(=O)c1ccccc1	none
CC1CCN(c2cc(Br)c([N+](=O)[O-])cc2F)CC1	none
Cc1cc(/C=C2/C(=O)NC(=O)N(Cc3ccco3)C2=O)c(C)n1-c1ccccc1O	PAFAH2 inh 31.5 | PAFAH2 FP conf inactive
COc1cc2c(cc1O)[C@@H]1Cc3ccc(OC)c(O)c3CN1CC2	PAFAH1B3 inh 36.5 | PAFAH1B3 conf FP inactive
Cc1ccc(N2C(=O)NC(=O)/C(=C\c3cccn3C(C)(C)C)C2=O)cc1	PAFAH2 inh 43.0 | PAFAH2 FP conf inactive
O=c1[nH]c(=S)n(C2CC2)c(O)c1/C=N/Nc1ccccc1	none
COP(=O)(OC)C(O)C(Cl)(Cl)Cl (stereo not given)	none (no result: PAFAH1B2 FP inh, PAFAH2 inh, ARFGAP1 inh, ASAP1 GAP inh, PAFAH1B3 inh)
CCOC(=O)[C@@H]1[C@H]2COc3ccc(Br)cc3[C@H]2N2C(=O)N(c3cccc(C)c3)C(=O)[C@]12C	none
O=C(N/N=C/C1C(=O)NC(=S)N(c2ccccc2)C1=O)c1cc(Br)c(O)c(Br)c1 (stereo not given)	PAFAH2 inh 36.7 | PAFAH2 FP conf inactive
N#CC1c2ccccc2-n2nncc2CN1C(=O)CCc1ccccc1 (stereo not given)	none (no result: pPAFAH FP inh)
CCOc1ccc(N2C(=O)/C(=C/c3ccco3)C(=O)NC2=S)cc1	PAFAH2 inh 93.8 (no result: ARFGAP1 inh, ASAP1 GAP inh) | PAFAH2 FP conf 63.4
CCC1(C)CN(S(=O)(=O)OCC(Cl)(Cl)Cl)C(=O)N1 (stereo not given)	none
Oc1cccc2nc3ccccc3nc12	PAFAH1B3 inh 35.0 | PAFAH1B3 conf FP inactive
O=C(Cc1cccs1)N1CCC2(CC1)OCCO2	none
CCC(C)n1c(O)c(/C=N/Nc2ccccc2)c(=O)[nH]c1=S (stereo not given)	PAFAH2 inh 40.1 | PAFAH2 FP conf inactive
NC(=O)Nc1ccc(C(=O)OCC(=O)Nc2ccc(Cl)cc2C(=O)c2ccccc2)cc1	PAFAH2 inh 70.0 | PAFAH2 FP conf 51.5
